Rows were chosen to be rich in hits. Some 2.3% of all compounds tested hit in one or more screens of this group.
FN deposit inh: fibronectin deposition inhibition; inhibition, % at 12.6 µM; 350,000 compounds, 0.086% hits; AH1F fibroblasts, Alexa488-fibronectin deposition fluorescence, overnight; AID 743247;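 active = mean inhibition across replicates of 30% or more, regardless of how many single replicates reach that level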;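 also: positive control wells lacked labelled fibronectin entirely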
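test system = AH1F fibroblasts assembling fluorescent fibronectin matrix | quantity = 10000 AH1F cells per well | buffer or medium = DMEM plus 2% serum, read in PBS | doses = single dose, pinned | incubation = 1 h cell attachment, overnight exposure to compound and label | detection = fluorescence at 485 nm excitation, 525 nm emission | read-out basis = inhibition from reduced deposited-fibronectin fluorescence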
TWEAK-Fn14 inh: inhibitors of TWEAK-Fn14 interaction signaling; TWEAK-stimulated Fn14 reporter cells, luciferase luminescence, 8 h; 360,000 compounds, 2% hits; inhibition, % at 10 µM; in the data active = inhibition above about 50%
EWS-Fli inh: blocks EWS/Fli oncoprotein-driven transcription; A673 NR0B1-luciferase reporter, viability-normalised; 350,000 compounds, 0.67% hits; AID 651661; inhibition, % at 12.6 µM;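 active = mean inhibition of at least 50% after viability correction, with every replicate also passing that limit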;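 also: firefly luciferase signal divided by Alamar Blue viability fluorescence both relative to DMSO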
XiGFP reactiv: X-chromosome reactivation activator; AID 743238; activation, % at 7.58 µM; XiGFP mouse fibroblasts, % GFP-positive cells imaging, 3 d; cells co-treated with 5-aza-dC sensitizer; scaled so ellipticine positive control = 100%; 360,000 compounds, 0.055% hits;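 active = mean normalized replicate activation at least 10% and every replicate at or above 10%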;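 also: 0% = median of on-plate neutral control wells and 100% = ellipticine 6 µM median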
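assay system = SV40-immortalized XiGFP fibroblast cells, line 68-5-11 | buffer or medium = DMEM plus 5-aza-dC sensitizer | doses = single-point pinned compound dosing | times = 3-day compound exposure, then 15 min fixation at room temperature | benchmarks = positive control ellipticine, 6 µM final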
LGR2 inh: inhibitors of bursicon-induced Drosophila LGR2 receptor cAMP signaling; inhibition, % at 9.99 µM; HEK293 LGR2, CRE-luciferase, bursicon-stimulated, 4 h; 380,000 compounds, 0.35% hits;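 active = drop in luminescence signal, shown as inhibition above about 50% in the replicate tests, limit read from the data, passing the limit was not always enough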;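 also: agonist challenge used bursicon conditioned medium at about half maximal strength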
TROY signal inh: inhibitors of TROY-dependent NF-kB signaling | 360,000 compounds, 0.98% hits | inhibition, % at 10 µM | AID 1347056 | Q293 LMP1-TROYcd NF-kB luciferase reporter, 4 h;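 active = compounds whose plate-normalised and pattern-corrected inhibition of the luciferase reporter signal at the single screening dose is 50% or more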
Active calls of the source: *; x = not tested or not shown.

SMILES | FN deposit inh | TWEAK-Fn14 inh | EWS-Fli inh | XiGFP reactiv | LGR2 inh | TROY signal inh
CCc1ccc(NC(=O)c2cnn3ccccc23)cc1 | -6.3 | 93.3* | 71.3* | -0.1 | x | 53.3*
Cc1cc(COc2ccccc2O)on1 | x | 85.6* | x | x | 21.3 | x
Cc1ccnc(Nc2nc(-c3ccccc3)cs2)c1 | 10.8 | 52.7* | -108.7 | 0.0 | 17.2 | 7.8
COc1cccc(S(=O)(=O)NCc2ccc(C(=O)Nc3ccc(Cl)c(Cl)c3)cc2)c1 | x | 6.1 | x | x | x | -1.9
COc1cccc(NC(=O)N[C@@H]2C=C[C@@H](CC(=O)Nc3ccc(-c4ccccc4)cc3)O[C@H]2CO)c1 | -11.3 | x | x | 0.3 | 3.6 | x
CNC[C@@H]1Oc2ncc(C#CC3(O)CCCC3)cc2C(=O)N([C@@H](C)CO)C[C@@H]1C | x | x | -36.8 | -0.2 | 3.5 | x
Cc1c(C(=O)NCc2ccc(C(C)C)cc2)sc(=O)n1Cc1ccc(S(=O)(=O)N(C)C)cc1 | -10.8 | 64.1* | 23.0 | 0.1 | 9.0 | 24.5
O=C(NC12CC3CC(CC(C3)C1)C2)c1ccccc1 | 8.7 | 5.8 | 7.6 | 0.0 | -5.8 | -10.3
C=C1C(=O)OC2CC1C(OC(C)=O)CC(C)=CCCC(C)=CCCC2(C)O (stereo unspecified) | x | 70.7* | 38.4 | x | x | 38.4
Oc1cccc(/C=N/n2c(C3CCCCC3)n[nH]c2=S)c1 | -0.2 | -4.2 | -2.0 | 0.5 | 4.2 | 10.7
COc1ccc(NS(=O)(=O)c2cccc(C(=O)Nc3ccccc3C(=O)O)c2)cc1 | -7.1 | 4.4 | 10.3 | 0.2 | 4.3 | 19.8
CCOc1cccc(C(=O)Nc2cccc(C(C)=O)c2)c1 | -1.0 | -10.8 | x | 0.4 | -19.8 | -29.4
COc1ccc(Nc2cccccc2=O)cc1 | 1.9 | -8.8 | x | x | x | -44.1
C=CCN(c1ccccc1)S(=O)(=O)c1cccc(C(=O)Nc2nc3ccccc3[nH]2)c1 | -2.5 | 53.8* | x | 0.6 | -0.4 | 15.4
O=[N+]([O-])c1ccc(Sc2nnnn2-c2ccccc2)c(Cl)c1 | 12.2 | 33.4 | x | x | 2.6 | 24.1
O=C1C(C=Nc2ccccc2)=C(O)c2ccccc21 | -2.1 | 60.8* | x | x | x | 52.5*
C[C@H]1CN(C)C(=O)c2cccc(N(C)C)c2O[C@@H]1CN(C)S(C)(=O)=O | -4.8 | x | x | 0.0 | x | x
C#CC(=O)N(c1cc(OC)ccc1OC)C(C(=O)NC1CCCC1)c1cccs1 (stereo unspecified) | x | 46.6 | x | x | x | 12.7
O=C1OC(c2ccccc2)(c2ccc3cc(O)ccc3c2)c2ccccc21 (stereo unspecified) | 6.4 | 60.1* | 2.8 | 0.0 | x | 28.5
CN(CCC#N)C(=O)COC(=O)c1ccc(Cl)c(S(N)(=O)=O)c1 | 4.3 | -6.5 | x | x | x | -7.3
C[C@@H]1CN([C@H](C)CO)C(=O)c2ccccc2-c2ccccc2CO[C@@H]1CN(C)C(=O)C1CC1 | -12.0 | x | x | -1.1 | x | x
Cc1ccc(C2(c3ccc(C)cc3)CC2C(=O)Nc2ccc([N+](=O)[O-])cc2O)cc1 (stereo unspecified) | x | 65.5* | x | x | x | 56.0*
C[C@H](CO)N1C[C@H](C)[C@H](CN(C)S(=O)(=O)c2ccccc2F)Oc2ncc(C#Cc3ccccc3F)cc2C1=O | 1.2 | x | -29.1 | -1.2 | -1.1 | x
Cc1ccc(O)c(N=CC2=C(O)c3ccccc3C2=O)c1 | 0.5 | -27.1 | x | x | x | 1.9
CC(=O)c1c(C)[nH]c(C(=O)O)c1C | 2.6 | 12.6 | 15.0 | 0.0 | 16.9 | 10.6
SMILES | FN deposit inh | TWEAK-Fn14 inh | EWS-Fli inh | XiGFP reactiv | LGR2 inh | TROY signal inh
O=C(N/N=C/c1ccccc1)c1ccc2c(c1)OCO2 | -1.9 | 58.9* | -15.4 | 0.0 | 20.6 | -30.8
CN(C)c1ccc(-n2cccc2/C=C/[N+](=O)[O-])cc1 | x | 60.4* | 19.7 | 0.8 | x | -30.6
O=C(N/N=C/c1ccc[nH]1)c1ccccc1OCc1ccc(F)cc1 | -2.5 | -13.1 | 2.1 | 0.1 | -9.2 | 10.8
CCOc1ccc(-c2nc(-c3cccnc3)no2)cc1 | -3.8 | 67.4* | x | x | x | 0.0
C[C@H](CO)N1C[C@H](C)[C@H](CN(C)C(=O)CN(C)C)Oc2ncc(-c3ccc(C#N)cc3)cc2C1=O | -3.6 | x | -1.8 | -1.0 | -8.2 | x
Cc1nc(Nc2nc3ccccc3o2)nc2c1CCC2 | x | 91.0* | x | x | x | 31.6
O=C(CSc1nc2ccccc2s1)N/N=C/c1ccc(C(=O)O)cc1 | 34.6* | -6.4 | -11.1 | 0.0 | -3.9 | -12.1
CCOc1ccc(NC(=S)Nc2ccc(Br)cc2Cl)cc1 | -7.6 | 17.6 | 9.1 | 0.1 | -8.4 | 57.5*
COc1cc(C(=O)NC2CCN(C)CC2)ccc1Nc1ncc2c(n1)N(CCc1ccccc1)CCC(=O)N2C | 10.7 | 0.2 | 54.2* | 0.4 | 2.6 | -14.1
O=C1OC(c2ccc(O)cc2)(c2ccccc2O)c2ccccc21 (stereo unspecified) | 0.8 | -9.5 | 8.3 | 0.2 | 5.9 | 10.3
O=C(COc1ccccc1)Nc1cccc(-c2nc3cc4ccccc4cc3[nH]2)c1 | 13.9 | 77.0* | x | x | x | 6.5
O=C1/C(=C\c2cc([N+](=O)[O-])ccc2O)SC(=S)N1Cc1ccc(Cl)cc1 | -7.1 | 72.4* | 12.8 | -0.1 | 14.9 | 52.7*
CC(=O)Oc1ccc(C23c4ccccc4C2(OC(C)=O)c2cc(OC(C)=O)ccc23)cc1 (stereo unspecified) | x | 89.3* | 17.3 | 0.1 | 11.1 | 34.1
C[C@@H]1CN([C@H](C)CO)C(=O)Cc2cc(NC(=O)NC3CCCCC3)ccc2O[C@H]1CN(C)C(=O)Nc1ccc2c(c1)OCO2 | x | x | -7.9 | 0.1 | -2.0 | x
C[C@@H]1CN([C@@H](C)CO)S(=O)(=O)c2ccc(-c3ccccc3F)cc2O[C@H]1CN(C)Cc1cccnc1 | 8.9 | x | 0.8 | -0.6 | 18.4 | x
C/C(=N/NC(=O)c1cccs1)c1c(C)[nH]n(-c2nc3ccccc3s2)c1=O | -17.3 | 23.0 | 12.7 | -0.1 | -0.3 | -8.0
CCN(CC)Cc1c(O)ccc2c([N+](=O)[O-])c(C)n(-c3ccc(OC)cc3)c12 | x | 74.1* | x | x | x | 35.8
CCOC(=O)C1=C(N)Oc2cc(C)[nH]c(=O)c2C1c1ccncc1 (stereo unspecified) | x | 75.8* | x | x | x | x
